Measured values as given in the EternaBench riboswitch data.

Tested on: MS2 coat protein
Assay: apparent Kd, MS2 coat protein; higher = weaker binding; RNA-MaP array; FMN 200 µM where present
Procedure, shortened: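 Two titrations, one without ligand and one with constant ligand, were run with SNAP-549-labelled MS2 coat protein from 0.7 or 1.5 nM, doubling to 3 µM. The targets were designs transcribed by stalled E. coli RNA polymerase on Illumina sequencing-chip clusters, in 100 mM Tris-HCl pH 7.5, 80 mM KCl, 4 mM MgCl2, BSA, DTT, yeast tRNA and Tween-20. The apparent Kd is the median of filtered per-cluster binding-curve fits, with green signal normalised to red-channel RNA signal and control-cluster median Fmax.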

[1] = designed as: ON switch for flavin mononucleotide, no ligand
[2] = ligand present: flavin mononucleotide, designed as: ON switch for flavin mononucleotide
[3] = designed as: OFF switch for flavin mononucleotide, no ligand
[4] = ligand present: flavin mononucleotide, designed as: OFF switch for flavin mononucleotide

Sequence | apparent Kd [1] | apparent Kd [2] | apparent Kd [3] | apparent Kd [4]
AAAGAUCCUCAGAAGGGCUCGUCCUAUAAGAUAGCAGGAUAUGAGGAGAUUGCCAAACAUGAGGAUCACCCAUGUAGUUGGAGU | 0.0835 µM | 0.0148 µM |  | 
GGAAAACAUGAGGAUCACCCAUGUGAGGAUAUUGAAACAAACAAAACAAACAAACAAACAAGAAGGCACAGGAA |  |  | 0.0261 µM | 0.0255 µM
AUACAUGAGGAUCACCCAUGUUACUGGGUCUUUUUAGAACGUAGAAGGAUGUUUUUAUACAUAACAUAGGAUAUACAAUAUUGU |  |  | 0.0518 µM | 0.0489 µM
GGUUCCUUCACAGGAUAUGCUAUCCUUUGGGUAGCAGAAGGGUGAUACAUGAGGAUCACCCAUGUGGAGCCAGGGCGUGAGCCC | 1.26 µM | 0.428 µM |  | 
GCCAUCAUAUGAGGAUAUGACACCGAAACGGUGUCAGAAGGCAUGUCGAUAGACAUGAGGAUCACCCAUGUAUAGAUGAUGGCA | 0.963 µM | 0.0678 µM |  | 
GCUAUUACAGGAUAUCGUUGUUAUAACAUGAGGAUCACCCAUGUUCGGCUCGUGAUCCAGCGAGAAGGGUGGACGC |  |  | 0.0717 µM | 0.073 µM
GUCAGCUCGUGAGGAUAUACAACACUGCUUCGGCAGUGUAUUAAGAUCACAUGAGGAUCACCCAUGUAGAAGGCACGAGCCGAU |  |  | 0.0143 µM | 0.271 µM
UAUAUGUCAGGAUAUCGAUUGGAAUGGAAUUCAGUUCUGGUUGAGAAGGGACAUGAGGAUCACCCAUGUUUUUC |  |  | 0.0373 µM | 0.171 µM
AACAUGAGGAUCACCCAUGUCCCACCAGAAGGCUGGCGGUGGUAGGAAAGGCUACGACAAAUAACAGAGGAUAUGGUGAAUGCA | 0.0889 µM | 0.0208 µM |  | 
GUUUCACAUGAGGAUCACCCAUGUGAGGAUAUGGAUUUGUUAACCGUAGUUAAUAGAUCCAGAAGGCGCGUGAU |  |  | 0.0624 µM | 0.0682 µM
GGAUAGGACAGAGGAUAUACGUGCUAGAGAUAUUAGCAAAAUUUCCUCACAUGAGGAUCACCCAUGUAGAAGGCUGUCCUAUCG |  |  | 0.0194 µM | 0.328 µM
ACGAUUCACUCAGGAUAUGUAUCACCUCGUUACCAACAUGAGGAUCACCCAUGUCCGUGGCUCGGACAGAAGGGAGAAGAAUCG | 0.733 µM | 0.22 µM |  | 
GCAGCACAGUAUUACAUGAGGAUCACCCAUGUCGAUUGAGAUGAGGAUAUGCAUCGAAUGAAGUUGCAGAAGGCAUUGUGCUGC | 0.0109 µM | 0.00594 µM |  | 
AUCAGCUCGUCAGGAUAUACGUCACUGCGUCAGCAGUGUGGUAAGAUCACAUGAGGAUCACCCAUGUAGAAGGCACGAGCUGAU |  |  | 0.00844 µM | 0.00904 µM
UCGAACGGAAACAAAGUCUUCGGACAUGAGGAUCACCCAUGUAAGGAUAUGCCUACUAAAAGUAGGCAGAAGGUACGCGUUCGA |  |  | 0.0221 µM | 0.0511 µM
GUAGCAUGCAGGCAGGAUAUUCAUAUUAAAACAUGAGGAUCACCCAUGUAGGCCGAAAGGCCUUGGGAGAAGGGCCACAUGCUAC | 0.786 µM | 0.0526 µM |  | 
UUUGUCUGUGUGAGGAUAUACUUUUUUUGGUUUUUGUAGAAGGCACAUGAGGAUCACCCAUGUAUUUUGUUGUG |  |  | 0.0377 µM | 0.0502 µM
GUCCUACAUGAGGAUCACCCAUGUGAGGAUAUGGAUUCGCUGGCCGUAGCCAGUGGAUCCAGAAGGCGCAUGAU |  |  | 0.0269 µM | 0.0828 µM
AGAUAGUGCAGAGGAUAUCUUAAUAGAAAGAAUAGAGAAGGCUGACAUGAGGAUCACCCAUGUGAUGUCUUGAGACUACAUGGU |  |  | 0.0484 µM | 0.336 µM
UCAUACGGUGAGGAUAUCUCCGCUAAAGUGUGUAGAGAAGGCGCUACAUGAGGAUCACCCAUGUUUAUGGGCAG |  |  | 0.403 µM | 0.228 µM
AAAAUCUAUUGAGGAUAUUCAUACACUGCAUACGGAGAAGGCAAACAAUCAUGAGGACAUGAGGAUCACCCAUGUUGUGACCAU | 0.0175 µM | 0.0153 µM |  | 
GGAUAGGACAGAGGAUAUACGUGCUAGAGAUACUUGCAAAAUUUCCUCACAUGAGGAUCACCCAUGUAGAAGGCUGUCCUAUCG |  |  | 0.056 µM | 0.489 µM
GUACUAAAGCUUUGCUUUAGUCGUACAUGAGGAUCACCCAUGUAGGAUAUGGUAGGCUUUGCUUACUAGAAGGAUAGAGUGAUC |  |  | 0.11 µM | 0.0361 µM
AGGAAGUGAGGAUAUGCAUCAUAUAGUGGACGCUAUAGAAUGUAGAAGGCACAUGAGGAUCACCCAUGUUUAAA |  |  | 0.0302 µM | 0.0293 µM
GUAAACGAUGAGGAUAUAUGAUAUCAAAGCAUCAUAGAAGGCAUCACAUGAGGAUCACCCAUGUGAUCUUCUUU |  |  | 0.0175 µM | 0.0785 µM
UGAGCAGAAGGAUAUGCGUAAUGGCCGUGAGGCCUAGAUCUACAUGAGGAUCACCCAUGUAGAAGGUCUGUUCU |  |  | 0.0154 µM | 0.0152 µM
CUAGCAACAUGAGGAUCACCCAUGUAGGAUAUCGCUAUUGUAAUCAUGAAACAUGAUUACAAUAGCGAGAAGGACAUAUGCUAC |  |  | 0.00959 µM | 0.011 µM
AGUGUCAUCCAGAAGGCCUCAUUACAUGAGGAUCACCCAUGUAAUCGUGGGAGGAUAUGGAUGAUACAGCUACGUUUCGUAGCA | 0.00742 µM | 0.00465 µM |  | 

Sequence | apparent Kd [1] | apparent Kd [2] | apparent Kd [3] | apparent Kd [4]
CGAAACUACGAGAAGGACAUGUGGUCCUUCAGUUACAUGAGGAUCACCCAUGUAGGAUAUCGUAGUUUCAGGAUCGUGAGAUCU |  |  | 0.0387 µM | 0.00981 µM
AAUUAGGUCACAGGAUAUACAUCAUCCAUAGCUGUAGAAGGGUGUCAAAAUAAUAUCUGACAUGAGGAUCACCCAUGUUUCCAC | 0.025 µM | 0.0145 µM |  | 
GGAAAACAUGAGGAUCACCCAUGUGAGGAUAUCGAUGUCCAAAAACAAGUGCGGGACUCGAGAAGGCACUUGGA |  |  | 0.035 µM | 0.0232 µM
UGGUACUAGGGAGGAUAUGGCAAGAUACAUGAGGAUCACCCAUGUUUAAGAAUGCCGAGAGGCAACUAGAAGGCCCUAGUACCU | 0.00775 µM | 0.0047 µM |  | 
UAAAUUAACAAGAAGGCUAACAUGAGGAUCACCCAUGUUGUACAUGGAUAUAGAGGAUAUUGAUAAUAAUUUUUUAUCAUAAUU |  |  | 0.0176 µM | 0.0165 µM
GUUUUCGCAGGAUAUUAGAGUUUUUACAUGAGGAUCACCCAUGUUAAUUGGGUUAAUGUCUAAGAAGGGCGAUGUA |  |  | 0.0676 µM | 0.101 µM
CUAGCUAUCGGAGGAUAUUCAUAGCCGAAAGGCACAUGAGGAUCACCCAUGUGCGGAAACGCUUGGGAGAAGGCCGAUAGCUAG | 0.0257 µM | 0.0152 µM |  | 
AGUUACAUGUAAGGAUAUACUAGCGAUAAGCUAGUAGAAGGUACUGUCUAUUGUAUCACUAUUAUACAUGAGGAUCACCCAUGU | 0.00756 µM | 0.00636 µM |  | 
AACAGUACAGGAUAUACAUGAGGAUCACCCAUGUGAGAAUUAAGUGGCGUACCACUAAGUAGAAGGGUACUGGA |  |  | 0.0517 µM | 0.151 µM
GUCCUACAUGAGGAUCACCCAUGUAAGGAUAUGCUAGCGGUCGGAUGACUGACUGCUAGCAGAAGGUACAUGAU |  |  | 0.0152 µM | 0.0249 µM
GUCAGCUCGUGAGGAUAUACAACACUGCUUCGGCAGUGUAUUAAAAUAACAUGAGGAUCACCCAUGUAGAAGGCACGAGCUGAU |  |  | 0.00514 µM | 0.00662 µM
CUUUUGUGAGGAUAUUCGUAGUAGAUAAAUAAAACUAUUACGGAGAAGGCACAUGAGGAUCACCCAUGUUCCUU |  |  | 0.0167 µM | 0.0545 µM
AUAUGAAAGAUAGGAUAUACUGAGGUUGAAUGGGUAGAAGGAUCGAUAGUGGAGAAGACAUGAGGAUCACCCAUGUUGUGGAUU | 0.656 µM | 0.237 µM |  | 
AAACACGGAGGAUAUACAGGUUCGGGAAACCGAACCGGCUGACAUGAGGAUCACCCAUGUAGAAGGCCGAAAUA |  |  | 0.0193 µM | 0.0458 µM
GAUCCUUCUGUUAGGAUAUGCUUUGGGCUUCCGCUGCAGAAGGAACAUGAGGAUCACCCAUGUCCGAUGCCGUC |  |  | 0.074 µM | 0.0894 µM
GGAAACUACGAGAAGGACAUGUGGUCCUUCAGUUACAUGAGGAUCACCCAUGUAGGAUAUCGUAGUUUCAGGAUCGUGAGAUCG |  |  | 0.0357 µM | 0.00939 µM
UGGAUCAUCGGAGGAUAUCAUGUAAAUACAUGAGGAUCACCCAUGUCGUACGAGAGUACGGAGAUUGAGAAGGCCGAUGAUCCU | 0.0246 µM | 0.0154 µM |  | 
CCAUGGCAUGUAGGAUAUCUCUGACAAAGUCAGAGAGAAGGACAUGAGGAUCACCCAUGUAAACCGAAAGGAACAUAGCCAUGG |  |  | 0.00631 µM | 0.00626 µM
UUUCAACAUGAGGAUCACCCAUGUGAGGAUAUGAUGCAGCAGUGGUCUACGCUGUGCAUCAGAAGGCACAUGUG |  |  | 0.2 µM | 0.0218 µM
AUAAUGUGAGGAUAUCAGUCGACUAGCUGCGGCUAGUCGACUGAGAAGGCACAUGAGGAUCACCCAUGUAGAUC |  |  | 0.978 µM | 0.0477 µM
GUCAGCUCGUGAGGAUAUACAUGUGCUGGAAACAGCACUAAUUAAAUCACAUGAGGAUCACCCAUGUAGAAGGCACGAGCUGAU |  |  | 0.0164 µM | 0.0236 µM
GGAGACCUCACAGGAUAUGCUGGACUUUGUCCAGCAGAAGGGUGACUAAACAUGAGGAUCACCCAUGUGGUCUCCAAAUUUAAU | 0.74 µM | 0.0682 µM |  | 
CUGCUGGAGCUUCGCUUUGGUCGUACAUGAGGAUCACCCAUGUAGGAUAUGGUAAAAUUCGCCUGCUAGAAGGAUAGAGUGGUC |  |  | 0.0672 µM | 0.139 µM
CGCAAGUAUACAUGAGGAUCACCCAUGUCAAAUAUGGUAAUCAGAAGGUACAAUUCAAUAUAUAGUAAGGAUAUGAAUUUUGCG | 0.059 µM | 0.0233 µM |  | 
UGUUGUUCCGCAGGAUAUGUAUUAGAUUAUAAUACAGAAGGGCGAUAACAUGAGGAUCACCCAUGUGUGGACAAUAAGGAAGAG | 0.602 µM | 0.0812 µM |  | 
UACUCAUGUGAGAAGGGACGUAUCUCCAUGAGGGCAGGGCUAUUAGGGAAGUCAGGAUAUCACAUGAGGAUCACCCAUGUGACG |  |  | 0.00691 µM | 0.00733 µM
UGGCGCAUGUGAGGAUAUAAUGGGUAGUAACUAUUAGAAGGUACAUGAGGAUCACCCAUGUACUUGGGUUUAUCAGGAACUCCU |  |  | 0.00702 µM | 0.0067 µM
